Rows were chosen to be rich in hits. Some 1.2% of all compounds tested hit in one or more screens of this group.
Bfl-1 A1 inh: inhibitors of the anti-apoptotic protein A1, read as caspase activation | 330,000 tested, 0.066% active | caspase activation, % (concentration not given with the values) | AID 2462 | MEF A1-2A-BIM cells, Caspase-Glo 3/7 luminescence, 3 h; percent of clofoctol response, vehicle zero;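 active means over half of replicate activation scores above 10%, or exactly half above 10 with the replicate mean above 10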
bovine MsrA act: bovine methionine sulfoxide reductase A activation; purified bovine MsrA, absorbance read-out; activation, % at 10.6 µM; 360,000 tested, 0.3% active; in the data active means activation above about 7.5%;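 further: 0% = vehicle and 100% = reference activator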
procasp3 activ: activates human procaspase-3 | P42574 | recombinant procaspase-3 D3A, Ac-DEVD-pNA absorbance 405 nm | activation, % at 8.5 µM | 330,000 tested, 0.11% active | AID 463141;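 active means activation above the mean of all tested compounds plus 3 SD, cut at about 21% in these data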;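 further: 0% = DMSO alone and 100% = DMSO wells spiked with extra 5 µM PC-3 D3A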
Target sequence (P42574 whole entry D9A/D28A/D175A): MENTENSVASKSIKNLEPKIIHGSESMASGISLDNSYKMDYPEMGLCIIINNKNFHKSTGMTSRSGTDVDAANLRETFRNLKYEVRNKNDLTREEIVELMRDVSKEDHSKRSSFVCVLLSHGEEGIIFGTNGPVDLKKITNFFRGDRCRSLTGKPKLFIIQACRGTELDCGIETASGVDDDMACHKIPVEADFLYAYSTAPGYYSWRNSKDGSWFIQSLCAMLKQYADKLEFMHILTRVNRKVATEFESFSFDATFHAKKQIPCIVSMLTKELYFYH
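Compound: 8.5 µM single point, 0.8% DMSO / Material: Autoprocessing-dead procaspase-3 D3A mutant enzyme / Timing: 1 h preincubation plus 2 h reaction at 25 °C / Medium: Zinc-free HEPES/NaCl buffer with 0.01% Triton X-100 at pH 7.4 / Technique: 405 nm absorbance of p-nitroaniline, reads at 0 and 120 min / Repeats: one well per compound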
procasp7 counter: counter-screen for procaspase-3 activators: activators of human procaspase-7; recombinant procaspase-7, Ac-DEVD-pNA absorbance 405 nm; D23A/D198A/D206A triple mutant, cannot self-cleave; scale: DMSO 0, 5 µM enzyme 100; activation, % at 8.5 µM; 330,000 tested, 0.093% active; P55210;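 active means percent activation above the screen-wide mean plus 3 SD, cut at about 25% in these data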
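signal = Epi-absorbance of released pNA at 405 nm, two timepoints | assay system = Uncleavable procaspase-7 mutant enzyme | reagent = Ac-DEVD-pNA substrate, 400 µM as added | times = 1 h enzyme–compound preincubation and 2 h substrate reaction, both 25 °C | benchmarks = low DMSO alone, high DMSO plus 5 µM PC-7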
MsrA inhibitor: bovine MsrA inhibition; 360,000 tested, 0.75% active; purified bovine MsrA, absorbance read-out; inhibition, % at 15.5 µM;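 further: 0% = vehicle wells with enzyme and 100% = reference inhibitor wells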
proCasp7 act trip: counter-screen for procaspase-3 activators: activators of human procaspase-7; shares compounds with procasp3 activ; activation, % at 8.5 µM; 210 tested, under 10 active; recombinant procaspase-7, Ac-DEVD-pNA absorbance; asp23/198/206-to-Ala mutant, cannot self-cleave; AID 488941;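 active means mean activation above a set limit taken from an earlier procaspase-7 screen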;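 further: 0% = DMSO wells and 100% = DMSO plus 5 µM procaspase-7 enzyme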
proCasp3 confirm: confirmation of human procaspase-3 activators | activation, % at 8.5 µM | 210 tested, 10% active | shares compounds with procasp3 activ | recombinant PC-3 D3A, Ac-DEVD-pNA absorbance 405 nm; 100% is higher-enzyme control;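 active means mean activation above a set limit carried over from the earlier primary screen, cut at about 22% in these data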
MsrA conf: bovine MsrA inhibition, confirmed; inhibition, % at 15.5 µM; purified bovine MsrA, absorbance read-out; AID 651822; shares compounds with MsrA inhibitor; 2,300 tested, 41% active;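 further: coupled to thioredoxin reductase with NADPH and selenocystamine and DMSO as substrate; 0% = vehicle only and 100% = full effect of reference inhibitor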
Numbers without * were called inactive; . = not tested or not shown. Unless noted, no stated cut-off is given here; in the data, active means inhibition above about 4.5%; inactive means the rest.

SMILES	Bfl-1 A1 inh	bovine MsrA act	procasp3 activ	procasp7 counter	MsrA inhibitor	proCasp7 act trip	proCasp3 confirm	others
CCN(CC)C(=O)c1csc(Nc2cccc3ccccc23)n1	1.5	-1.2	-10.0	1.6	1.2	.	.
Cc1ccc(C2Nc3ccc4ccccc4c3C3=C2C(=O)CC(C)(C)C3)o1 (configuration not stated)	-0.6	0.3	45.8*	15.4	.	17.9	7.6
Cc1ccccc1C(=O)N1CCC(C(=O)Nc2nc3ccc(F)cc3s2)CC1	1.0	-2.4	23.4*	3.1	-1.0	3.4	6.8
CC(C)(C)c1ccc(S(=O)(=O)N2CCNC(=O)C2)cc1	0.4	-2.4	12.8	10.8	2.7	.	.
C=CCN=C1NC(c2cccc(Cl)c2)C(C(=O)OC)=C(C)N1Cc1cccc(C(F)(F)F)c1 (configuration not stated)	.	.	.	.	-0.2	.	.
COc1cccc(CNS(=O)(=O)c2ccccc2Br)c1	.	.	.	.	-0.1	.	.
CNc1nc(NCC2CCCCC2)c2sccc2n1	.	-0.6	.	.	-1.6	.	.
COc1ccc(-c2cc3ccc(O)cc3oc2=O)cc1	-14.5	-11.8	21.6*	17.8	1.6	-19.6	-14.6
N#CC(c1nc2ccccc2nc1N1CCCC1)S(=O)(=O)c1ccccc1 (configuration not stated)	-0.6	-9.9	-8.5	-26.4	1.7	.	.
CCOCCCNC(=O)c1ccc(N(C)S(=O)(=O)c2ccc(OC)cc2)cc1	-0.8	-6.4	22.2*	-2.5	0.1	1.3	4.9
N#C/C(=C(\O)Cc1ccccc1)c1nc2ccccc2[nH]1	-0.2	-1.5	2.9	3.2	2.9	.	.
COc1ccc2cc(S(=O)(=O)NCCCN3CCOCC3)ccc2c1	-0.1	-5.4	22.5*	-4.0	0.7	1.5	5.7
O=C(O)c1nn(CCOc2ccccc2F)c(=O)c2ccccc12	-0.7	-3.0	21.5*	6.3	-1.0	0.1	3.0
COc1ccc2nc(Nc3nc4cc5c(cc4s3)OCO5)sc2c1	-1.3	-6.6	68.9*	6.8	4.8*	-20.0	-14.1	MsrA conf=2.6
CCc1nnc(NC(=O)CSc2nnc3c(C)cc4c(C)ccc(C)c4n23)s1	0.1	-11.4	22.3*	-0.2	-0.3	3.0	3.8
COc1ccccc1[C@@H]1C(c2cccc(C)c2)=NN(c2ccccc2)[C@H]1C(=O)N1CCOC1=O	0.9	-1.4	24.2*	18.1	1.5	-22.4	-14.7
[O-][n+]1ccccc1C(O)CSc1ccccc1 (configuration not stated)	.	.	.	.	0.2	.	.
Cc1cc(N/N=C/c2ccc(N(C)C)cc2)c2ccccc2n1	0.5	-4.0	28.1*	23.8	5.0*	-4.4	-5.5	MsrA conf=1.3
C[C@@H]1C=CCCO[C@]12C(=O)N(CC1CC1)c1cccc(Br)c12	.	.	.	.	0.2	.	.
CC1(C)CC(=O)C=C(c2ccc(-c3cnc4ccccc4c3)cc2)C1=O	.	-3.5	.	.	0.5	.	.
Cc1ccc(C)c(N(CC(=O)Nc2ccc(-c3nc4ccc(C)cc4s3)cc2)S(C)(=O)=O)c1	-0.3	-4.5	24.1*	23.8	2.1	17.0	23.3*
O=[N+]([O-])c1cccc(-c2ccc(CN3CCN(c4ccccc4)CC3)o2)c1	0.4	-2.4	22.8*	-4.2	-0.3	-4.3	1.8
Cc1cccn2c(=O)c3cc(C(=O)NCCc4ccccc4)sc3nc12	0.4	-1.3	31.4*	5.0	1.8	-18.6	-14.3

Compound activity deposited in PubChem BioAssay by several laboratories.
